Results taken from article PMC9426400 (Hepatology Communications, 2022).
Like-named read-outs stand apart in the source and are kept apart here. One block for each molecule: values may come before it.

Legend:
[1] = test system: FFD-fed dyslipidemic Sprague Dawley rats; assay: Dyslipidemic rat model; assay type: in vivo; conditions: for Dose in ACCi combination with significantly reduced hepatic Apoc3 expression: relative to both vehicle and ACCi alone; for Dose inducing PPAR target genes in eWAT: epidydimal white adipose tissue
Procedure, shortened: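 Sprague Dawley rats fed FFD plus 4.03% sugar water (2.3% fructose, 1.7% glucose) for 28 days, across three studies. PPAR or THRβ agonists started Day 7 and ACCi Day 14. Circulating TG on Day 22 (serum Study 2, plasma Studies 3–4; n = 5–10/group). Terminal liver TG was taken fed, 8 h post-dose. Liver and eWAT gene expression measured. Nonparametric statistics, p ≤ 0.05.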

[2] = test system: LX2 human hepatic stellate cell line; assay: LX2 collagen assay; assay type: cell-based; conditions: LX-2, read-out: EC50, inhibition of collagen production
[3] = test system: Huh7 cells; assay: FAO assay in Huh7 cells; assay type: cell-based, human; conditions: for EC50: Homo sapiens; for FAO induction (times): 14C-OA, monotherapy; for Stimulation of FAO: at the concentrations tested
[4] = test system: subjects with NASH; conditions: cited from earlier work
[5] = test system: FFD-fed C57BL/6 mice; assay: FFD mouse model of early NASH; assay type: in vivo
[6] = molecular target: T1, rat PPARδ (Rattus norvegicus, UniProt Q62879); assay: PPAR luciferase reporter assay, rat PPARδ; assay type: cell-based
T1 sequence (Q62879 1-440): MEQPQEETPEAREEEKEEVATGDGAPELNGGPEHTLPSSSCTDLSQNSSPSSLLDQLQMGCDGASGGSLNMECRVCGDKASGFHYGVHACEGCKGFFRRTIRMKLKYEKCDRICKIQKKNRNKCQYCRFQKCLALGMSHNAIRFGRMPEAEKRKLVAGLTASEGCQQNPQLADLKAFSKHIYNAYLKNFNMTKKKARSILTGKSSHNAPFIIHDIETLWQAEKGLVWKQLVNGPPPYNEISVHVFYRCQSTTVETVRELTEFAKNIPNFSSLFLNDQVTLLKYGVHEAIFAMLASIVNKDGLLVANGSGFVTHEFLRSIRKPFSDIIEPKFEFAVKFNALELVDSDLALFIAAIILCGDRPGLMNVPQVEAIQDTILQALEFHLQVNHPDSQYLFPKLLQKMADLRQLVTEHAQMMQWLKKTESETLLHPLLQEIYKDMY

[7] = test system: FAO; assay: FAO assay validation with CPT1 inhibitor etomoxir; assay type: cell-based; conditions: read-out: EC50, block of FAO
[8] = Study 2, combination with ACCi 30 mg/kg, 15 mg/kg Feno, 30 mg/kg Ela
[9] = Huh-7, read-out: FAO EC50, Huh7 cells, 14C-OA, monotherapy

EC50 [2]: ~2000 nM
EC50 [3, 9]: 10300 nM
SMILES: CSc1ccc(C(=O)/C=C/c2cc(C)c(OC(C)(C)C(=O)O)c(C)c2)cc1 [Ela, elafibranor]
Liver TG reduction compared with vehicle [1, 8]: 76%
Dose in ACCi combination with significantly reduced hepatic Apoc3 expression [1]: ≥ 3 mg/kg
FAO induction (times) ([3]; Huh7 cells): 1.4 times

EC50 ([3]; Huh-7, read-out: FAO EC50, Huh7 cells, 14C-OA tracer): 32.7 nM
EC50 ([3]; Huh-7, read-out: FAO EC50, Huh7 cells, 14C-PA tracer): 16.6 nM
SMILES: COc1ccccc1[C@H](Cn1c(=O)n(C(C)(C)C(=O)O)c(=O)c2c(C)c(-c3ncco3)sc21)OC1CCOCC1 [FIR, Firsocostat]
Reduction in relative liver TG ([4]; subjects with NASH): 30%

SMILES: CC(C)OC(=O)C(C)(C)Oc1ccc(C(=O)c2ccc(Cl)cc2)cc1 [Feno, fenofibrate]
Liver TG reduction compared with vehicle [1, 8]: 58%
Dose in ACCi combination with significantly reduced hepatic Apoc3 expression [1]: ≥ 5 mg/kg
Liver total cholesterol content reduction ([5]; Feno^high (150 mg/kg) monotherapy): 57%
Liver total cholesterol content reduction ([5]; Feno^low (50 mg/kg) monotherapy): 49%

SMILES: CC(C)(Oc1ccc(C(=O)c2ccc(Cl)cc2)cc1)C(=O)O [Fenofibric acid]
Activity in the FAO assay ([3]; Huh7 cells, up to a concentration of 100 μM): not active

Activation of rat PPARδ [6]: did not activate rat PPARδ
SMILES: O=C(O)CCCc1cc2cc(Cl)ccc2n1S(=O)(=O)c1ccc2ncsc2c1 [Lani, lanifibranor]
Stimulation of FAO ([3]; Huh7 cells): did not stimulate FAO
NASH resolution (share of subjects) ([4]; over 24 weeks, vs. 19% placebo): 45%
Fibrosis regression (share of subjects) ([4]; over 24 weeks, vs. 24% placebo): 42%

EC50 [3, 9]: 46000 nM
SMILES: CC(C)c1cc(Oc2c(Cl)cc(-n3nc(C#N)c(=O)[nH]c3=O)cc2Cl)n[nH]c1=O [Res, Resmetirom]
Liver TG reduction compared with vehicle ([1]; Study 4, 1 mg/kg Res in combination with ACCi 30 mg/kg): 83%
Liver TG reduction compared with vehicle ([1]; Study 4, 3 mg/kg Res in combination with ACCi 30 mg/kg): 88%
Liver TG in combination with ACCi relative to ACCi alone ([1]; dyslipidemic rats, combined with ACCi 30 mg/kg): lowered liver TG relative to ACCi alone
Circulating TG reduction vs. vehicle ([1]; dyslipidemic rats, monotherapy, 3 mg/kg, after 1 week): 50%
Dose in ACCi combination with significantly reduced hepatic Apoc3 expression [1]: 3 mg/kg
FAO induction (times) ([3]; Huh7 cells): 1.6 times
NASH resolution (share of subjects) ([4]; vs. 6.5% placebo): 27.4%

EC50 [3, 9]: 51500 nM
SMILES: CCO[C@@H](Cc1ccc(OCCn2c(C)ccc2-c2ccc(SC)cc2)cc1)C(=O)O [Saro, saroglitazar]
Dose inducing PPAR target genes in eWAT ([1]; dyslipidemic rats): 3 mg/kg
Dose in ACCi combination with significantly reduced hepatic Apoc3 expression [1]: ≥ 0.3 mg/kg
FAO induction (times) ([3]; Huh7 cells): 3.6 times

SMILES: CCO[C@H](COc1ccc(C(F)(F)F)cc1)CSc1ccc(OCC(=O)O)c(C)c1 [Sela, seladelpar]
Dose inducing PPAR target genes in eWAT ([1]; dyslipidemic rats): 15 mg/kg
Dose in ACCi combination with significantly reduced hepatic Apoc3 expression [1]: 15 mg/kg
Stimulation of FAO ([3]; Huh7 cells): did not stimulate FAO
NASH resolution (share of subjects) ([4]; over 52 weeks, vs. 8% placebo): 26%

EC50 [7]: 136 nM
SMILES: CCOC(=O)[C@@]1(CCCCCCOc2ccc(Cl)cc2)CO1 [etomoxir]

SMILES: CCc1ccc(CCOc2ccc(CC3SC(=O)NC3=O)cc2)nc1 (centres unmarked) [pioglitazone]
NASH resolution (share of subjects) ([4]; vs. 21% placebo): 47%
